To fix the notation:
B1: tRNA (parent)
chain: CUCUCGGUAGCCAAGUUGGUUUAAGGCGCAAGACUUUAAUUUAUCACUACGAAAUCUUGAGAUCGGGCGUUCGACUCGCCCCCGGGAGAUUUUUUCCUCGAGCAA

This sample holds only a part of the variants without activity.

In the data set the parent is B1. As to the kind of experiment: nonsense suppression (GFP-seq) (ratio to wild type); higher = more function; SUP4oc tRNA, yeast GFP reporter sort-seq. A digest of the protocol:
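To measure nonsense suppression, tRNA variants from a library carrying ~3% random mutations were integrated into the yeast genome alongside RFP and a GFP ochre reporter under galactose control. Growth took place in raffinose/galactose medium supplemented with 80 mg/L adenine, followed by sorting into GFP/RFP bins and Illumina sequencing of each bin (phred ≥30). For each variant with ≥100 reads and ≥30 cells, the bin median GFP/RFP values were weighted by its estimated cell share per bin and referenced to the unmutated parent tRNA.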
CUCUCGGUAGCCAAGCUGGUUUAAGGCGCAAGACUUUAAUUUAUCACUACGAAAUCUUGAGAUCGGGCGUUCGACUCGCCUCCGGGAGAUUUUUUCCUCGAGCAA [U16C C81U]: the nonsense suppression is 1.16. Regarding CUCUCGGUAGCCAAGCUGGUUUAAGGCGCAAGACUUUAAUUUAUCACUACGAAAUCUUGAGAUCGGGCGUUCGACUCGCCGCCGGGAGAUUUUUUCCUCGAGCAA [U16C C81G], the nonsense suppression was not above 0.026. Regarding CUCUCGGUAGCCAAGCUGGUAGAAGGCGCAAGACUUUAAUUUAUCACUACGAAAUCUUGAGAUCGGGCGUUCGACUCGCCCCCGGGAGAUUUUUUCCUCGAGCAA [U16C U21A U22G], the nonsense suppression worked out at 0.861. The figure for CUCUCGGUAGCCAAGCUGGUUUAAGGCGCAAGACUUUAAUUUAUCACUACGAAACCUUGAGAUCGGGCGUUCGACUCGCCCCCGGGAGAUUUUUUCCUCGAGCAA [U16C U55C] is 0.769; for CUCUCGGUAGCCAAGCUGGUUUAAGGCGCAAGACUUUAAUUUAUCACUACGAAAUCUUGAGAUCGGGCGUUCGACUCGCCCCUGGGAGAUUUUUUCCUCGAGCAA [U16C C83U] it is 0.5; for CUCUCGGUAGCCAAGCUGGUCUAAGGCGCAAGACUUUAAUUUAUCACUACGAAAUCUUGAGAUCGGGCGUUCGACUCGCCCCCGGGAGAUUUUUUCCUCGAGCAA [U16C U21C] it is 1.03.

With CUCUCGGUAGCCAAGCUGGUUCAAGGCGCAAGACUUUAAUUUAUCACUACGAAAUCUUGACAUCGGGCGUUCGACUCGCCCCCGGGAGAUUUUUUCCUCGAGCAA [U16C U22C G61C], the nonsense suppression is 0.207. CUCUCGGUAGCCAAGCUGGUUUAAGGCGCAAGACUUUAAUUUAUCACUACGAAAUCUUGAGACCGGGCGUUCGACUCGCCCCCGGGAGAUUUUUUCCUCGAGCAA [U16C U63C]: the nonsense suppression was 1.11.

Regarding CUCUCGGUAGCCAAGCUGGUUUAAGGCGCAAAACUUUAAUUUAUCACUACGAAAUCUUAAGAUCGGGCGUUCGACUCGCCCGCGGGAGAUUUUUUCCUCGAGCAA [U16C G32A G59A C82G], the nonsense suppression was not above 0.026. The same measure for CUCUCGGUAGCCAAGCUGGUUUAAGGCGCAAGACUUUAAUUUAUCACUACGAAAUCUUGAGAUCGGGCGUUCGACUCGCCCGCGGGAGAUUUUUUCCUCGAGCAA [U16C C82G]: not above 0.026.

For CUCUCGGUAGCCAAGCUGGUUUAAGGCGCAAGACUUUAAUUUAUCACUACGAAAUCUUGAGAUCGGGCGUUCGACUCACCCCCGGGAGAUUUUUUCCUCGAGCAA [U16C G78A], the nonsense suppression was 0.837. The figure for CUCUCGGUAGCCAAGCUGGUUUAAGGCGCAAGACUUUAAUUUAUCACUACGAAAUCUUGAGAUCGGGCGUUCGACUCUCCCCCGGGAGAUUUUUUCCUCGAGCAA [U16C G78U] is 0.454; for CUCUCGGUAGCCAAGCUGGUUUAAGGCGCAAGACUUUAAUUUAUCACUACGAAAUCUUGAGAUCGGGCGUUCGACUCGCCCCGGGAGGAUUUUUUCCUCGAGCAA [U16C C83G G86A A87G] it is not above 0.026. The same measure for CUCUCGGUAGCCAAGCUGGUUUAAGGCGCAAGACUUUAAUUUAUCACUACGAAAUCUUGGGAUCGGGCGUUCGACUCGCCCCCGGCAGAUUUUUUCCUCGAGCAA [U16C A60G G86C]: not above 0.026; for CUCUCGGUAGCCAAGCUGGUUUAAGGCGUAAGACUUUAAUUUAUCACUACGAAAUCUUGAGAUCGGGCGUUCGACUCGCCCCCGGGAGAUUUUUUCCUCGAGCAA [U16C C29U]: 1.11. The same measure for CUCUCGGUAGCCAAGCUGGUUUAAGGCACAAGACUUUAAUUUAUCACUACGAAAUCUUGAGAUCGGGCGUUCGACUCGCCCCCGGGAGAUUUUUUCCUCGAGCAA [U16C G28A]: 1.06. For CUCUCGGUAGCCAAGCUGGUUUAAGGCGCAAGACUUUAAUUUAUCACUACGAAAUCUUGAAAACGGGCGUUCGACUCGCCCCCGGGAGAUUUUUUCCUCGAGCAA [U16C G61A U63A], the nonsense suppression turned out to be 0.186. The figure for CUCUCGGUAGCCAAGCUGGUUUAAGGCGCAAGACUUUAAUUUAUCACUACGAAAUCUUGAGAUCGGGCGUUCGACUCGCCCACGAGAGAUUUUUUCCUCGAGCAA [U16C C82A G85A] is not above 0.026; for CUCUCGGUAGCCAAGCUGGUCUAAGGCGCAUGACUUUAAUUUAUCACUACGAAAUCUUGAGAUCGGGCGUUCGACUCGCCCCCGGGAGAUUUUUUCCUCGAGCAA [U16C U21C A31U] it is 0.204. The same measure for CUCUCGGUAGCCAAGCCAGUUUAAGGCGCAAGACUUUAAUUUAUCACUACGAAAUCUUGAGAUCGGACGUUCGACUCGCCCCCGGGAGAUUUUUUCCUCGAGCAA [U16C U17C G18A G67A]: not above 0.026; for CUCUCGGUAGCCAAGCUGGUUUAAGGCGCAAGACUUUAAUUUAUCACUACGAAAUCUUGAUAUCGGGCGUUCAACUCGCCCCCGGGAGAUUUUUUCCUCGAGCAA [U16C G61U G73A]: 0.438; for CUCUCGGUAGCCAAGCUGGUUUAAGGCGCAAGACUUUAAUUUAUCACUACGAAAUCUUGAGAUCGGGUGUUCGACUCGCCCCCGGGAGAUUUUUUCCUCGAGCAA [U16C C68U]: 1.03. As to CUCUCGGUAGCCAAGCUGGUUUAAGGUGCAAGACUUUAAUUUAUCACUACGAAAUCUUGAGAUCGGGCGUUCGACUCGCCCCCGGGAGAUUUUUUCCUCGAGCAA [U16C C27U], the nonsense suppression is 0.137.

Take CUCUCGGUAGCCAAGCUGGUUUAAGGCGCAAGACUUUAAUUUAUCACUACGAAAUCUUGAGAUCGGGCGUUCAACUCGCCCCCGGGAGAUUUUUUCCUCGAGCAA [U16C G73A]: the nonsense suppression is 1.22. The figure for CUCUCGGUAGCCAAGCUGGUGUAAGGCGCAGCACUUUAAUUUAUCACUACGAAAUCUUGAGAUCGGGCAUCCGAAUCGCCCCCGGAAGAUUUUUUCCUCGAGCAA [U16C U21G A31G G32C G69A U71C C75A G86A] is not above 0.026. As for CUCUCGGUAGCCAAGCUGGUUUAAGGCGCAAGACUUUAAUUUAUCACUACGAAAUCUUGAGAUCGGGAGUUCGACUCGCCCCCGGGAUAUUUUUUCCUCGAGCAA [U16C C68A G88U], the nonsense suppression was not above 0.026.

Consider CUCUCGGUAGCCAAGCGGGUUUAAGGCGCAAGACUUUAAUUUAUCACUACGAAAUCUUGAGAUCGGGCGUUCGACUCGCCCCCGGGAGAUUUUUUCCUCGAGCAA [U16C U17G], for which the nonsense suppression is 1.07.

These data come from the RNAGym collection of RNA variant scans (doi:10.1101/gad.245936.114).
